Columns and labels:
[1] = tested on: Venezuelan equine encephalitis virus; experiment: Antiviral activity against Venezuelan equine encephalitis virus TC83 infected in C3H/HeN mouse assessed as mouse survival at […], ip BID for 4 days dosed 4 hrs before viral infection (reference value: 14%); type: functional; settings: route intraperitoneal
Mus musculus = experiment: Toxicity in Venezuelan equine encephalitis virus TC83 infected C3H/HeN mouse assessed as induction of ruffled fur at 5 mg/kg/day, ip BID for 4 days; type: organism-based; set-up: route intraperitoneal; settings: in vivo, 96 h
[2] = molecular target: Adenosine receptor A3 (Homo sapiens) (UniProt P0DMS8); experiment: Displacement of [125I]AB-MECA from human adenosine A3 receptor at 10 uM
[3] = molecular target: B1 bradykinin receptor (Homo sapiens) (UniProt P46663); experiment: Displacement of [3H](Des-Arg10)-Kallidin from human bradykinin B1 receptor at 10 uM
[4] = molecular target: L-type calcium channel, benzothiazepine site (Rattus norvegicus, UniProt P22002+P27732+Q02485); experiment: Displacement of [3H]diltiazem from rat calcium channel L-Type benzothiazepine site at 10 uM; type: protein assay; settings: probe [3H]diltiazem
Rattus norvegicus [5] = species on record: Rattus norvegicus; experiment: Displacement of [125I]omega-Conotoxin GVIA from rat N-type calcium channel at 10 uM
[6] = molecular target: D(3) dopamine receptor (Homo sapiens) (UniProt P35462); experiment: Displacement of [3H]spiperone from human dopamine D3 receptor at 10 uM
[7] = molecular target: D(4) dopamine receptor (Homo sapiens) (UniProt P21917); experiment: Displacement of [3H]spiperone from human dopamine D4.2 receptor at 10 uM
[8] = molecular target: Endothelin-1 receptor (Homo sapiens) (UniProt P25101); experiment: Displacement of [125I]endothelin-1 from human ETA receptor at 10 uM
[9] = molecular target: Estrogen receptor (Homo sapiens) (UniProt P03372); experiment: Displacement of [3H]estradiol from human ERalpha at 10 uM
[10] = molecular target: GABA-A receptor; anion channel (Homo sapiens) (UniProt P14867+P47870+P18507+P28472+P48169+Q99928+Q9UN88+P34903+O00591+O14764+Q8N1C3+P18505+P78334+P47869+P31644+Q16445); experiment: Displacement of ABC from rat GABAA receptor central flunitrazepam site at 10 uM; type: protein-complex assay; settings: target entry is the homologue from another species
[11] = molecular target: Gamma-aminobutyric acid type B receptor subunit 1 (Homo sapiens) (UniProt Q9UBS5); experiment: Displacement of [3H]CGP-54626 from human GABA B1A receptor at 10 uM
[12] = molecular target: Glucocorticoid receptor (Homo sapiens) (UniProt P04150); experiment: Displacement of [3H]dexamethasone from human glucocorticoid receptor at 10 uM
Rattus norvegicus [13] = species on record: Rattus norvegicus; experiment: Displacement of [3H]kainic acid from rat kainate receptor at 10 uM
[14] = molecular target: Glutamate NMDA receptor (Rattus norvegicus) (UniProt P35439+Q00959+Q00960+Q00961+Q62645+Q8VHN2+Q9R1M7); experiment: Displacement of [3H]CGP-39653 from rat NMDA receptor agonist binding site binding site at 10 uM; type: protein-complex assay
[15] = molecular target: Histamine H2 receptor (Homo sapiens) (UniProt P25021); experiment: Displacement of [125I]aminopotentidine from human histamine H2 receptor at 10 uM
Rattus norvegicus [16] = species on record: Rattus norvegicus; experiment: Displacement of [3H]idazoxan from rat Imidazole receptor 2 at 10 uM
[17] = molecular target: Muscarinic acetylcholine receptor M3 (Homo sapiens) (UniProt P20309); experiment: Displacement of [3H]N-Methylscopolamine from human muscarinic M3 receptor at 10 uM
[18] = molecular target: Neuropeptide Y receptor type 2 (Homo sapiens) (UniProt P49146); experiment: Displacement of [125I]Peptide YY from human neuropeptide Y Y2 receptor at 10 uM
[19] = molecular target: Acetylcholine receptor subunit alpha (Homo sapiens) (UniProt P02708); experiment: Displacement of [125I]alpha-Bungarotoxin from human nAchR alpha1 bungarotoxin binding site at 10 uM
[20] = molecular target: Kappa-type opioid receptor (Homo sapiens) (UniProt P41145); experiment: Displacement of [3H]diprenorphine from human kappa opiate receptor at 10 uM
Rattus norvegicus [21] = species on record: Rattus norvegicus; experiment: Displacement of radioligand from rat sodium channel site 2 at 10 uM
[22] = molecular target: Substance-P receptor (Homo sapiens) (UniProt P25103); experiment: Displacement of [3H]substance P from human NK1 receptor 2 at 10 uM
[23] = Plasma concentration in C57BL/6 mouse at 1 mg/kg, ip administered as single dose measured after 20 mins by LC/MS analysis based RACE assay; type: ADME, organism-based; set-up: dose 1 mg/kg, route intraperitoneal
Outline: (§1)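 Single intraperitoneal dose of 1, 5 or 10 mg/kg given to C57BL/6 mice, 3 mice per dose and time point, with a vehicle-control cohort. Plasma was sampled at 20 and 120 min post-dose and drug level measured by LC/MS. Each time point averaged two injections (<20% difference); values are means ± standard deviation in μM.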

[24] = tested on: Venezuelan equine encephalitis virus; experiment: Antiviral activity against Venezuelan equine encephalitis virus V3526 infected in Vero 76 cells assessed as reduction in virus-induced cytopathic effect after 2 days by Celltiter-Glo reagent based assay; type: functional, organism-based; settings: V3526, Vero 76, 48 h
[25] = tested on: Venezuelan equine encephalitis virus; experiment: Antiviral activity against Venezuelan equine encephalitis virus TrD infected in Vero 76 cells assessed as reduction in virus-induced cytopathic effect after 2 days by Celltiter-Glo reagent based assay; type: functional, organism-based; settings: Vero 76, 48 h
[26] = tested on: Venezuelan equine encephalitis virus; experiment: Antiviral activity against Venezuelan equine encephalitis virus TC83 infected in Vero 76 cells assessed as reduction in viral titer by crystal violet staining based microplaque assay relative to untreated control; type: functional, organism-based; settings: TC83, Vero 76
[27] = Chemical stability in presence of 5x DTT assessed as parent compound remaining incubated for 8 hrs; type: physicochemical; settings: read-out: Stability
[28] = Stability in pH 7.4 PBS buffer assessed as parent compound remaining; type: physicochemical
Outline: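 Aqueous stability measured after 48 h incubation, in PBS pH 7.4 or in 1:1 PBS/acetonitrile; reported as % parent remaining.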

[29] = Hepatotoxicity in human Fa2N-4 cells; type: toxicity, cell-based; settings: read-out: LD50 (the source's name)
[30] = Plasma concentration in C57BL/6 mouse at 5 mg/kg, ip administered as single dose measured after 120 mins by LC/MS analysis based RACE assay; type: ADME, organism-based; set-up: dose 5 mg/kg, route intraperitoneal; outline: as §1
[31] = Drug concentration in C57BL/6 mouse brain at 1 mg/kg, ip administered as single dose measured after 120 mins by LC/MS analysis based RACE assay; type: ADME, organism-based; set-up: dose 1 mg/kg, route intraperitoneal; settings: read-out: Drug uptake
Outline: (§2)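 Brain tissue taken at the terminal 120 min point after one intraperitoneal dose (1, 5 or 10 mg/kg) in C57BL/6 mice, 3 per group, with a vehicle cohort. Drug level measured by LC/MS, averaging two injections per sample; reported as mean ± standard deviation, μM.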

[32] = Drug concentration in C57BL/6 mouse brain at 5 mg/kg, ip administered as single dose measured after 120 mins by LC/MS analysis based RACE assay; type: ADME, organism-based; set-up: dose 5 mg/kg, route intraperitoneal; settings: read-out: Drug uptake; outline: as §2

Sequence of Histamine H2 receptor (Homo sapiens) (P25021 whole entry): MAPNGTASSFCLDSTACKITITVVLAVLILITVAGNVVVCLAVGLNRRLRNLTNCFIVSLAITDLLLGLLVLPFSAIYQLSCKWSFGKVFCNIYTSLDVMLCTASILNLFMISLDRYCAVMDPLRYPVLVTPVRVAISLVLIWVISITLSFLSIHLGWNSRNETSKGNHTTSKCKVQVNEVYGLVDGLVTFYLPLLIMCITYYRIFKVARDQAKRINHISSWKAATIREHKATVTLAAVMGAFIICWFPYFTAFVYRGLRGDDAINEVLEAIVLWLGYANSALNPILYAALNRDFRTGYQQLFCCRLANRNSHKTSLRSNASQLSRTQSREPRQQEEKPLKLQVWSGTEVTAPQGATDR
Sequence of Muscarinic acetylcholine receptor M3 (Homo sapiens) (P20309 whole entry, looked up): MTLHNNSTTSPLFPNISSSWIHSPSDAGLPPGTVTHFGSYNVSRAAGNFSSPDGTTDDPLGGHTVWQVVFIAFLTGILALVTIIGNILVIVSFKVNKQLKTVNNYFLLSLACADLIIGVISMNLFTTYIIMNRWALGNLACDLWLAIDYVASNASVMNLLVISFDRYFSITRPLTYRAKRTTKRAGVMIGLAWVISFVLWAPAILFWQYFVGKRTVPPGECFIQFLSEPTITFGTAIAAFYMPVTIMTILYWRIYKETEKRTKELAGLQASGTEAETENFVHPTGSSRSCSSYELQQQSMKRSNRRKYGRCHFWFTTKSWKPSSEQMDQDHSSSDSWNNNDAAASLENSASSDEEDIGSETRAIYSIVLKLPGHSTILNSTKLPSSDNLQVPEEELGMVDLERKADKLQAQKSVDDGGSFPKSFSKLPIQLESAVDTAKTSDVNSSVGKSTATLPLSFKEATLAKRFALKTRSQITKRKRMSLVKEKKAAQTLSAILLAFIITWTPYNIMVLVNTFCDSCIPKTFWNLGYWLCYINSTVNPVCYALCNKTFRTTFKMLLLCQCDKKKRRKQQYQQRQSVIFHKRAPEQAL
Sequence of Glucocorticoid receptor (Homo sapiens) (P04150 whole entry): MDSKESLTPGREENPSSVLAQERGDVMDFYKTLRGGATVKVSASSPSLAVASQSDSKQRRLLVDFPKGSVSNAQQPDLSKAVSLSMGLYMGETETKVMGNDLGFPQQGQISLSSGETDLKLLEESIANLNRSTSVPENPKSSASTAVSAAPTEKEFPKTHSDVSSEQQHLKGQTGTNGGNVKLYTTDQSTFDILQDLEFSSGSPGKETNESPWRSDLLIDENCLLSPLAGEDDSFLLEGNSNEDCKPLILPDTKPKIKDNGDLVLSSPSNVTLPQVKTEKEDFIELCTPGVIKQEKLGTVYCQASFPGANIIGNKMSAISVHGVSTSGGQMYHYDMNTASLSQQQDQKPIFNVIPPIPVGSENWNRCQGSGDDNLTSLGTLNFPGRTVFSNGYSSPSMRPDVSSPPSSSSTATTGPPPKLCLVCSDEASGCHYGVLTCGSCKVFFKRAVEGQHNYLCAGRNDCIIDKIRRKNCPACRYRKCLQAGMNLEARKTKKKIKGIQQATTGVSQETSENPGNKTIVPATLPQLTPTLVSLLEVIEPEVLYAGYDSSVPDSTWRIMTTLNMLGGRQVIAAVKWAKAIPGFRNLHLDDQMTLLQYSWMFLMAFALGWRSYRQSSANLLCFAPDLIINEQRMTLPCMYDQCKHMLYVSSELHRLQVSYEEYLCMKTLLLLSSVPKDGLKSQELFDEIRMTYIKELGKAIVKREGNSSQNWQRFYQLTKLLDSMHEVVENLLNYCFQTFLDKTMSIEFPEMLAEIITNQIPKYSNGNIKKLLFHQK
Sequence of Kappa-type opioid receptor (Homo sapiens) (P41145 whole entry): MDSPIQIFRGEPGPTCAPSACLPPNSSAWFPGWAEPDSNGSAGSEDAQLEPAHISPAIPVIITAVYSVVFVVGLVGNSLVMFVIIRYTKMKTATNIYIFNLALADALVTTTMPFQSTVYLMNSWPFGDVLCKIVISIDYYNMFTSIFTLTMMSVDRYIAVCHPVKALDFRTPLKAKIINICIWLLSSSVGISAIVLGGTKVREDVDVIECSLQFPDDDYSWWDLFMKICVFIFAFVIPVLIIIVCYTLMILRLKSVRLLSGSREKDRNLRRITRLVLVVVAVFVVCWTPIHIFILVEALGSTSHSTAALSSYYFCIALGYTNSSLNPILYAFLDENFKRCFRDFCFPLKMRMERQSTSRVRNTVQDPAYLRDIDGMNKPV
Sequence of D(3) dopamine receptor (Homo sapiens) (P35462 whole entry): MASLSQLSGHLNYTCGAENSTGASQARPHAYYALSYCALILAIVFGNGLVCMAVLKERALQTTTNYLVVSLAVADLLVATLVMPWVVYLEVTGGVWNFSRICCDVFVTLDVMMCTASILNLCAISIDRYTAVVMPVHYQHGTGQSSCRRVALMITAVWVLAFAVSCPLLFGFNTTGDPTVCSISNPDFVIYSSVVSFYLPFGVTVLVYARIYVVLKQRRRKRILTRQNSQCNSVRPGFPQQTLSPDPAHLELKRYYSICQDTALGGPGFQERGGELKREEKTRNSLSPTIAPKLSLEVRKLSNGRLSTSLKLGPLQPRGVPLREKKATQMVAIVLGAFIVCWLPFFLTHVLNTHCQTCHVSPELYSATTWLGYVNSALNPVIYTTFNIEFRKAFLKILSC
Sequence of Gamma-aminobutyric acid type B receptor subunit 1 (Homo sapiens) (Q9UBS5 whole entry): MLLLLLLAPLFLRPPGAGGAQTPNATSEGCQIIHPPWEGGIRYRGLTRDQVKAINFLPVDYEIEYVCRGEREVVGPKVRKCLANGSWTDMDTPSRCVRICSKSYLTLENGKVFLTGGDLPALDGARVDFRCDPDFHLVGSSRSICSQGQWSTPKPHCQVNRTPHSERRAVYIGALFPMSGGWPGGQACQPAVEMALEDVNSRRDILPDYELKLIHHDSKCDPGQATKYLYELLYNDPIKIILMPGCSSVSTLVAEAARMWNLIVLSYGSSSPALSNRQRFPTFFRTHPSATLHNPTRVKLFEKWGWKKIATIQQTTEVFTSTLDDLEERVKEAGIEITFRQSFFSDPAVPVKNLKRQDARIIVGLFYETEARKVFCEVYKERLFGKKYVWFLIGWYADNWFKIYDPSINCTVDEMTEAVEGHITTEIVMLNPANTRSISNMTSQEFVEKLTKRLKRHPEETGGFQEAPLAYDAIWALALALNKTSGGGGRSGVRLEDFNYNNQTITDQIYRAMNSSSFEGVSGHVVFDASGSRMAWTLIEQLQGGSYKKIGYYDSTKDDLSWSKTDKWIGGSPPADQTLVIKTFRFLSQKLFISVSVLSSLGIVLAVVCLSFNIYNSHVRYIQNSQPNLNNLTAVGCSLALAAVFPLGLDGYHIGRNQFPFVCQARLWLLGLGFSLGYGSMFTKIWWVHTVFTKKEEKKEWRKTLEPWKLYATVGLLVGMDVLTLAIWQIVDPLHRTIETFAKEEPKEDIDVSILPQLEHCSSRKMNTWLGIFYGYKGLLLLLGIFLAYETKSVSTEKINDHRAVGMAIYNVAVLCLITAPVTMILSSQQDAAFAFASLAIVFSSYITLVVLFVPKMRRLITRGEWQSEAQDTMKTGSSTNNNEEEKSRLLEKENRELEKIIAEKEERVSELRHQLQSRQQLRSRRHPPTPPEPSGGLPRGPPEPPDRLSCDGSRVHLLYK
Sequence of Adenosine receptor A3 (Homo sapiens) (P0DMS8 whole entry): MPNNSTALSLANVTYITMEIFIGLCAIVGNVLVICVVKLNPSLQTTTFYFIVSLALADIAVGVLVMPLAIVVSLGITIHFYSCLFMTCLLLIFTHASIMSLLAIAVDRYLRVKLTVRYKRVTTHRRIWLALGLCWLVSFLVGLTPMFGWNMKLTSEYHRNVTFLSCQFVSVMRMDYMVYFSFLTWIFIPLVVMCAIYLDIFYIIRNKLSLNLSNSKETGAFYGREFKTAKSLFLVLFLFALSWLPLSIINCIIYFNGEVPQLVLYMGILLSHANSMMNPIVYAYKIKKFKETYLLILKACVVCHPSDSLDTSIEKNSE
Sequence of Neuropeptide Y receptor type 2 (Homo sapiens) (P49146 whole entry): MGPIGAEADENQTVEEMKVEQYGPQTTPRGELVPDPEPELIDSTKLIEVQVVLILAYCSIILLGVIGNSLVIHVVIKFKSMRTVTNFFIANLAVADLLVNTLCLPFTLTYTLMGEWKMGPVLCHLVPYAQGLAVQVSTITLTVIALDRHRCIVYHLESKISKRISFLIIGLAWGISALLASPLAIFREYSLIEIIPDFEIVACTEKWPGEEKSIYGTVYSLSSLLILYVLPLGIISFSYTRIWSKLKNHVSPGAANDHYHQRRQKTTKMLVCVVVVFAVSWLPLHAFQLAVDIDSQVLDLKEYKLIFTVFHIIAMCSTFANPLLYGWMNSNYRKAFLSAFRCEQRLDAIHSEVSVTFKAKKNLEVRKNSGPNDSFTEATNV
Sequence of Substance-P receptor (Homo sapiens) (P25103 whole entry): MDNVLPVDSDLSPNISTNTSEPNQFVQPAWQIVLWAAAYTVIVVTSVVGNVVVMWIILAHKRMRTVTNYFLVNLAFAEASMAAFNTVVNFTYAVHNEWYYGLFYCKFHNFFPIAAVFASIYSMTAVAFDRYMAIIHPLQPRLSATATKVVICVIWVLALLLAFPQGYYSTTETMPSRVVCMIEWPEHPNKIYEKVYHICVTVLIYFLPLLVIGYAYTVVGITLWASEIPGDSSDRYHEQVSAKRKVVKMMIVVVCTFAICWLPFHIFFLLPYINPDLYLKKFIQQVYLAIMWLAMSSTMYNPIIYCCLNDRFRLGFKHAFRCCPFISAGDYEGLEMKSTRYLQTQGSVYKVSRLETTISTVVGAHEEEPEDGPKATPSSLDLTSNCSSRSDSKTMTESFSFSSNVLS
Sequence of Endothelin-1 receptor (Homo sapiens) (P25101 whole entry): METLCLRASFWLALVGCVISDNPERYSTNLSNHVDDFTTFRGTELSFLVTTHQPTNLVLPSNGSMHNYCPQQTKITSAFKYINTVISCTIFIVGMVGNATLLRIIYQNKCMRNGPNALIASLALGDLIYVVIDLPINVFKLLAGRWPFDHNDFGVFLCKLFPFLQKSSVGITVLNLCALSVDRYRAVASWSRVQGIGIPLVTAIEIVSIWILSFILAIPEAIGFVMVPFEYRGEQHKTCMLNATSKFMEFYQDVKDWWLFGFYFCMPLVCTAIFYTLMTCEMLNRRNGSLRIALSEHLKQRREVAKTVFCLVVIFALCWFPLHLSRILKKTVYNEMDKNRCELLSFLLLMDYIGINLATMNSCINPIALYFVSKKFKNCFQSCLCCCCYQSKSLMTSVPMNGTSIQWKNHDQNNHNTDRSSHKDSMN

For `CN1CCN(C)/C(=N/c2ccc([N+](=O)[O-])cc2C(=O)Nc2ccccc2)C1`, which survival at […] [1] is on record?
Its survival at […] is 127%.

What about the Activity (Mus musculus) of the same compound?
Its Activity is “Non-toxic”.

What about the inhibition [2] of the same compound?
The inhibition was 26.7%.

And the inhibition [3]?
Its inhibition is 9.23%.

What about the inhibition at 10 µM [4] of the same compound?
Its inhibition at 10 µM is 7.06%.

And the inhibition (Rattus norvegicus [5])?
The inhibition was 22.7%.

What about the inhibition [6] of the same compound?
The inhibition was -1.53%.

What about the inhibition [7] of the same compound?
The inhibition was 11.2%.

What about the inhibition [8] of the same compound?
The inhibition was 7.78%.

What about the inhibition [9] of the same compound?
Its inhibition is 10%.

And the inhibition [10]?
Its inhibition is 15.2%.

What about the inhibition [11] of the same compound?
Its inhibition is 35.9%.

And the inhibition [12]?
Its inhibition is 10.2%.

And the inhibition (Rattus norvegicus [13])?
Its inhibition is 22.3%.

What about the inhibition [14] of the same compound?
The inhibition was -2.6%.

And the inhibition [15]?
The inhibition was 20.4%.

And the inhibition (Rattus norvegicus [16])?
Its inhibition is 14.4%.

What about the inhibition [17] of the same compound?
Its inhibition is 3%.

And the inhibition [18]?
The inhibition was -6.1%.

And the inhibition [19]?
Its inhibition is 0.62%.

And the inhibition [20]?
Its inhibition is 9.71%.

And the inhibition (Rattus norvegicus [21])?
The inhibition was 9.27%.

What about the inhibition [22] of the same compound?
Its inhibition is 8.19%.

And the concentration at 20 min [23]?
The concentration at 20 min was 200 nM.

What about the EC50 [24] of the same compound?
The EC50 was 20 nM.

What about the EC50 [25] of the same compound?
The EC50 was 40 nM.

And the EC50 [26]?
The EC50 was 170 nM.

And the remaining at 8 h [27]?
Its remaining at 8 h is 99%.

What about the Stability [28] of the same compound?
The Stability was 82.9%.

What about the CC50 [29] of the same compound?
The CC50 was greater than 250000 nM.

And the concentration at 2 h [30]?
The concentration at 2 h was 290 nM.

What about the concentration at 2 h [31] of the same compound?
The concentration at 2 h was 190 nM.

What about the concentration at 2 h [32] of the same compound?
Its concentration at 2 h is 210 nM.

Reference: ChEMBL document CHEMBL3352189 (J Med Chem, 2014)
